Here are results for ten compounds from ChEMBL document CHEMBL1125607, “Novel gonadotropin-releasing hormone antagonists: peptides incorporating modified N omega-cyanoguanidino moieties” (J Med Chem, 1991).

Converted amounts (≈) assume the structure as drawn. The source made the active and inactive calls. The rule behind the calls is not given here.

In assay [1] the test system is Rattus norvegicus. Put plainly: Potency (0.5 mg/rat) using anti-ovulatory assay, expressed as rat ovulating/total number of treated rats measured after sc administration; 7/7. Format: functional, organism-based.
In assay [2] the test system is Rattus norvegicus. Put plainly: Potency (1 mg/rat) using anti-ovulatory assay, expressed as rat ovulating/total number of treated rats measured after sc administration; 2/8. Format: functional, organism-based.
Assay [3] concerns the target T1, Gonadotropin-releasing hormone receptor (Rattus norvegicus, UniProt P30969).
T1 sequence (P30969 whole entry): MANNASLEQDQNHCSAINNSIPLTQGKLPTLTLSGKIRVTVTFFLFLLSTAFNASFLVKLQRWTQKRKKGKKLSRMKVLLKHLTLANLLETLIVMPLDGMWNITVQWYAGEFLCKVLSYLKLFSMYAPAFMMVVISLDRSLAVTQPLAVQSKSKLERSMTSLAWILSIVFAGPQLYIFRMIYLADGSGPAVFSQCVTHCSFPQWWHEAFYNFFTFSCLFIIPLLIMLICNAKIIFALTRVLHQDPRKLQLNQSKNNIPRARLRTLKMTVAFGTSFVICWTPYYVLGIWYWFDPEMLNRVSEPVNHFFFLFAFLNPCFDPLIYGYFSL
Put plainly: In vitro binding affinity of Gonadotropin-releasing hormone antagonist was measured in rat pituitary cell membranes. Details: species or system Pituitary gland cell, Membrane. The gist of the method: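 Displacement binding on pituitary cell membranes with [DAla6,NMe-Leu7,Pro9-NHEt]GnRH as standard; analogue KD values calculated from potencies relative to that standard derived from displacement data.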

Assay [4] deals with Gonadotropin-releasing hormone receptor (Rattus norvegicus) (UniProt P30969). As to the kind of experiment: Antagonist potency at GnRH receptor relative to a standard ([Ac-delta3Pro, DFpa2, DTrp3,6]GnRH).
The species named for assay [5] is Rattus norvegicus. As to the kind of experiment: In vitro histamine release by rat mast cells. As to conditions: read-out: ED50 (the source's name).
Assay [6] relates to Rattus norvegicus. Put plainly: Potency (10 mg/rat) using anti-ovulatory assay, expressed as rat ovulating/total number of treated rats measured after sc administration; 4/4. Format: functional, organism-based.
Assay [7] relates to Rattus norvegicus. As to the kind of experiment: Potency (2.5 mg/rat) using anti-ovulatory assay, expressed as rat ovulating/total number of treated rats measured after sc administration; 7/9. Format: functional, organism-based.
Assay [8] relates to Rattus norvegicus. Put plainly: Potency (1 mg/rat) using anti-ovulatory assay, expressed as rat ovulating/total number of treated rats measured after sc administration; 6/6. Format: functional, organism-based.
Assay [9] relates to Rattus norvegicus. Put plainly: Potency (2.5 mg/rat) using anti-ovulatory assay, expressed as rat ovulating/total number of treated rats measured after sc administration; 1/8. Format: functional, organism-based.
The subject of assay [10] is Rattus norvegicus. Put plainly: Potency (5 mg/rat) using anti-ovulatory assay, expressed as rat ovulating/total number of treated rats measured after sc administration; 1/6. Format: functional, organism-based.
Assay [11] deals with Rattus norvegicus. As to the kind of experiment: Potency (2.5 mg/rat) using anti-ovulatory assay, expressed as rat ovulating/total number of treated rats measured after sc administration; 5/6. Format: functional, organism-based.
In assay [12] the test system is Rattus norvegicus. As to the kind of experiment: Potency (2.5 mg/rat) using anti-ovulatory assay, expressed as rat ovulating/total number of treated rats measured after sc administration; 2/9. Format: functional, organism-based.
The test system of assay [13] is Rattus norvegicus. Put plainly: Potency (2.5 mg/rat) using anti-ovulatory assay, expressed as rat ovulating/total number of treated rats measured after sc administration; 7/7. Format: functional, organism-based.
The subject of assay [14] is Rattus norvegicus. Put plainly: Potency (5 mg/rat) using anti-ovulatory assay, expressed as rat ovulating/total number of treated rats measured after sc administration; 0/7. Format: functional, organism-based.
For assay [15], the system named is Rattus norvegicus. As to the kind of experiment: Potency (5 mg/rat) using anti-ovulatory assay, expressed as rat ovulating/total number of treated rats measured after sc administration; 2/5. Format: functional, organism-based.
For assay [16], the system named is Rattus norvegicus. As to the kind of experiment: Potency (10 mg/rat) using anti-ovulatory assay, expressed as rat ovulating/total number of treated rats measured after sc administration; 0/6. Format: functional, organism-based.
Assay [17] deals with Rattus norvegicus. Put plainly: Potency (2.5 mg/rat) using anti-ovulatory assay, expressed as rat ovulating/total number of treated rats measured after sc administration; 0/8. Format: functional, organism-based.
Assay [18] deals with Rattus norvegicus. Put plainly: Potency (1 mg/rat) using anti-ovulatory assay, expressed as rat ovulating/total number of treated rats measured after sc administration; 5/8. Format: functional, organism-based.
Assay [19] relates to Rattus norvegicus. As to the kind of experiment: Potency (2.5 mg/rat) using anti-ovulatory assay, expressed as rat ovulating/total number of treated rats measured after sc administration; 5/9. Format: functional, organism-based.

One may read the Kd as the equilibrium constant for the complex coming apart. Higher therefore signals a looser complex. As for `CCCC/N=C(\NC#N)NCCCC[C@@H](NC(=O)[C@H](Cc1c[nH]cn1)NC(=O)[C@@H]1CCC(=O)N1)C(=O)N[C@@H](CO)C(=O)N[C@@H](Cc1ccc(O)cc1)C(=O)N[C@H](CCCN=C(N)N)C(=O)N[C@@H](CC(C)C)C(=O)N[C@@H](CCCCNC(C)C)C(=O)N1CCC[C@H]1C(=O)N[C@H](C)C(N)=O`, in the assay on Rattus norvegicus [1], the outcome was inactive. In the assay on Rattus norvegicus [2], the outcome was Active. The same compound came in with a Kd in assay [3] of 1.2 nM. This compound returned a Relative potency in assay [4] of 1.4. Besides, the EC50 in the assay filed under Rattus norvegicus [5] was 6 µg/mL (≈ 4.36 µM).
In turn, `CC(C)C[C@H](NC(=O)[C@@H](Cc1cccnc1)NC(=O)[C@H](Cc1ccc(O)cc1)NC(=O)[C@H](CO)NC(=O)[C@H](Cc1ccc(Nc2n[nH]c(N)n2)cc1)NC(=O)[C@H](Cc1c[nH]cn1)NC(=O)[C@@H]1CCC(=O)N1)C(=O)N[C@@H](CCCCNC(C)C)C(=O)N1CCC[C@H]1C(=O)N[C@H](C)C(N)=O` had a Relative potency in assay [4] of 0.06. Also, in the assay with Rattus norvegicus [6], the outcome was inactive.
In turn, `CC(C)C[C@H](NC(=O)[C@@H](CCCC/N=C(\NC#N)NC1CCCCC1)NC(=O)[C@H](CCCC/N=C(\NC#N)NC1CCCCC1)NC(=O)[C@H](CO)NC(=O)[C@H](Cc1c[nH]c2ccccc12)NC(=O)[C@H](Cc1c[nH]cn1)NC(=O)[C@@H]1CCC(=O)N1)C(=O)N[C@@H](CCCCNC(C)C)C(=O)N1CCC[C@H]1C(=O)N[C@H](C)C(N)=O` showed a Relative potency in assay [4] of 0.42. Also, the outcome in the assay on Rattus norvegicus [7] was inactive.
`CC(C)C[C@H](NC(=O)[C@@H](CCCCNc1n[nH]c(N)n1)NC(=O)[C@H](Cc1ccc(O)cc1)NC(=O)[C@H](CO)NC(=O)[C@H](CCCCNc1n[nH]c(N)n1)NC(=O)[C@H](Cc1c[nH]cn1)NC(=O)[C@@H]1CCC(=O)N1)C(=O)N[C@@H](CCCCNC(C)C)C(=O)N1CCC[C@H]1C(=O)N[C@H](C)C(N)=O`: the outcome in the assay with Rattus norvegicus [8] was inactive. Besides, the Relative potency in assay [4] was determined as 0.6. Also, in the assay with Rattus norvegicus [9], the outcome was Active.
For `CCCC/N=C(\NC#N)NCCCC[C@H](NC(=O)[C@H](CC(C)C)NC(=O)[C@@H](CCCN=C(N)N)NC(=O)[C@H](Cc1ccc(O)cc1)NC(=O)[C@H](CO)NC(=O)[C@@H](Cc1cccnc1)NC(=O)[C@H](Cc1c[nH]cn1)NC(=O)[C@@H]1CCC(=O)N1)C(=O)N1CCC[C@H]1C(=O)N[C@H](C)C(N)=O`, in the assay on Rattus norvegicus [10], the result was Active. In assay [3] (pituitary gland cell), the affinity, expressed as Kd, was 1 nM. In addition, the Relative potency in assay [4] was found to be 1.2. The outcome with Rattus norvegicus [11] was inactive. Also, in the assay filed under Rattus norvegicus [5], the EC50 turned out to be 3.5 µg/mL (≈ 2.59 µM).
Take `CC(C)C[C@H](NC(=O)[C@@H](CCC/N=C(\NC#N)NCc1ccccn1)NC(=O)[C@H](CCC/N=C(\NC#N)NCc1ccccn1)NC(=O)[C@H](CO)NC(=O)[C@H](Cc1c[nH]c2ccccc12)NC(=O)[C@H](Cc1c[nH]cn1)NC(=O)[C@@H]1CCC(=O)N1)C(=O)N[C@@H](CCCCNC(C)C)C(=O)N1CCC[C@H]1C(=O)N[C@H](C)C(N)=O`: in [3], the Kd came to 0.41 nM. The compound also had a Relative potency in assay [4] of 0.9. Also, the outcome in the assay on Rattus norvegicus [12] was Active.
Turning to `CCCC/N=C(/NCCCC[C@H](NC(=O)[C@H](CC(C)C)NC(=O)[C@@H](CCCCNC(=O)c1cccnc1)NC(=O)[C@H](CCCCNC(=O)c1cccnc1)NC(=O)[C@H](CO)NC(=O)[C@H](Cc1c[nH]c2ccccc12)NC(=O)[C@H](Cc1c[nH]cn1)NC(=O)[C@@H]1CCC(=O)N1)C(=O)N1CCC[C@H]1C(=O)N[C@H](C)C(N)=O)NC(N)=O`, the Kd in assay [3] came out at 0.11 nM. Further, the result in the assay on Rattus norvegicus [13] was inactive. Further, the outcome in the assay on Rattus norvegicus [14] was Active.
As to `CC(C)C[C@H](NC(=O)[C@@H](CCCN=C(N)N)NC(=O)[C@H](Cc1ccc(O)cc1)NC(=O)[C@H](CO)NC(=O)[C@@H](CCCCNc1n[nH]c(N)n1)NC(=O)[C@H](Cc1c[nH]cn1)NC(=O)[C@@H]1CCC(=O)N1)C(=O)N[C@@H](CCCCNC(C)C)C(=O)N1CCC[C@H]1C(=O)N[C@H](C)C(N)=O`, the Activity result in the assay on Rattus norvegicus [15] is “Weak activity”. In [4], this compound registered a Relative potency of 0.3. For the same compound, in the assay with Rattus norvegicus [16], the outcome was Active. Further, the EC50 in the assay filed under Rattus norvegicus [5] is 9.5 µg/mL (≈ 7.12 µM).
Regarding `CCCC/N=C(\NC#N)NCCC[C@H](NC(=O)[C@H](CO)NC(=O)[C@H](Cc1c[nH]c2ccccc12)NC(=O)[C@H](Cc1c[nH]cn1)NC(=O)[C@@H]1CCC(=O)N1)C(=O)N[C@H](CCCN/C(=N/CCCC)NC#N)C(=O)N[C@@H](CC(C)C)C(=O)N[C@@H](CCCCNC(C)C)C(=O)N1CCC[C@H]1C(=O)N[C@H](C)C(N)=O`, binding in [3] was put at a Kd of 2.1 nM. In addition, in the assay on Rattus norvegicus [17], the outcome was Active. In addition, the Relative potency in assay [4] worked out at 1. Besides, the Activity entry with Rattus norvegicus [18] was “Weak activity”.
In turn, `CCCC/N=C(\NC#N)NCCCC[C@H](NC(=O)[C@H](Cc1c[nH]cn1)NC(=O)[C@@H]1CCC(=O)N1)C(=O)N[C@@H](CO)C(=O)N[C@@H](Cc1ccc(O)cc1)C(=O)N[C@H](CCCCN/C(=N/CCCC)NC#N)C(=O)N[C@@H](CC(C)C)C(=O)N[C@@H](CCCCNC(C)C)C(=O)N1CCC[C@H]1C(=O)N[C@H](C)C(N)=O` registered a Relative potency in assay [4] of 1.4. In addition, the Activity entry with Rattus norvegicus [19] was “Weak activity”.
